# Source: ChEMBL document CHEMBL5058577, “EUbOPEN Chemogenomics Library 2 (Multiplex)” (2022)
# Tested on: U2OS
# Experiment: Multiplex assay against U2OS
# Assay type: toxicity, cell-based
# Conditions: human
# Outline: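 Cells stained live at seeding with Hoechst33342, BioTracker Green Microtubule Cytoskeleton Dye, MitoTracker Red and Annexin V Alexa Fluor 680 were imaged on a CQ1 microscope at 37°C and 5% CO2 after compound addition. Their classification by CellPathfinder machine-learning gating ran from Hoechst high-intensity objects versus normal cells, to healthy, pyknosed or fragmented nuclei among normal cells, to mitotic or apoptotic among pyknosed cells. Tubulin, mitochondrial-mass and membrane-permeability phenotypes are per cents of healthy-nucleus cells.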
# [1] = 12 h, 1 µM, compound concentration 1 uM, replicate 1
# [2] = 12 h, 1 µM, compound concentration 1 uM, replicate 2
# [3] = 12 h, 10 µM, compound concentration 10 uM, replicate 1
# [4] = 12 h, 10 µM, compound concentration 10 uM, replicate 2
# [5] = 24 h, 1 µM, compound concentration 1 uM, replicate 1
# [6] = 24 h, 1 µM, compound concentration 1 uM, replicate 2
# [7] = 24 h, 10 µM, compound concentration 10 uM, replicate 1
# [8] = 24 h, 10 µM, compound concentration 10 uM, replicate 2
# [9] = 48 h, 1 µM, compound concentration 1 uM, replicate 1
# [10] = 48 h, 1 µM, compound concentration 1 uM, replicate 2
# [11] = 48 h, 10 µM, compound concentration 10 uM, replicate 1
# [12] = 48 h, 10 µM, compound concentration 10 uM, replicate 2
structure (smiles),measurement,setting,value
CCCCCC(O)/C=C/[C@H]1C(=O)CC(O)C1C/C=C\CCCC(=O)O (stereo partly specified),Population Apoptotic (%),[1],60%
same,Population Fragmented Nuclei (%),[1],28%
same,Population Healthy Nuclei (%),[1],59%
same,Population Hoechst High Intensity Objects (%),[1],1%
same,Population Membrane Permeable-Phenotype (%),[1],5%
same,Population Mitochondria Different-Phenotype (%),[1],4%
same,Population Mitotic Cells (%),[1],40%
same,Population Normal (%),[1],98%
same,Population Pyknosed Nuclei (%),[1],12%
same,Population Tubulin-Different-Phenotype (%),[1],4%
same,Total Cell Count,[1],203
same,Population Apoptotic (%),[2],88%
same,Population Fragmented Nuclei (%),[2],15%
same,Population Healthy Nuclei (%),[2],76%
same,Population Hoechst High Intensity Objects (%),[2],0%
same,Population Membrane Permeable-Phenotype (%),[2],8%
same,Population Mitochondria Different-Phenotype (%),[2],6%
same,Population Mitotic Cells (%),[2],11%
same,Population Normal (%),[2],99%
same,Population Pyknosed Nuclei (%),[2],8%
same,Population Tubulin-Different-Phenotype (%),[2],8%
same,Total Cell Count,[2],113
same,Population Apoptotic (%),[3],71%
same,Population Fragmented Nuclei (%),[3],23%
same,Population Healthy Nuclei (%),[3],69%
same,Population Hoechst High Intensity Objects (%),[3],2%
same,Population Membrane Permeable-Phenotype (%),[3],8%
same,Population Mitochondria Different-Phenotype (%),[3],3%
same,Population Mitotic Cells (%),[3],28%
same,Population Normal (%),[3],97%
same,Population Pyknosed Nuclei (%),[3],7%
same,Population Tubulin-Different-Phenotype (%),[3],5%
same,Total Cell Count,[3],190
same,Population Apoptotic (%),[4],66%
same,Population Fragmented Nuclei (%),[4],16%
same,Population Healthy Nuclei (%),[4],73%
same,Population Membrane Permeable-Phenotype (%),[4],10%
same,Population Mitochondria Different-Phenotype (%),[4],2%
same,Population Mitotic Cells (%),[4],33%
same,Population Pyknosed Nuclei (%),[4],9%
same,Population Tubulin-Different-Phenotype (%),[4],4%
same,Total Cell Count,[4],94
same,Population Apoptotic (%),[5],86%
same,Population Fragmented Nuclei (%),[5],27%
same,Population Healthy Nuclei (%),[5],63%
same,Population Hoechst High Intensity Objects (%),[5],2%
same,Population Membrane Permeable-Phenotype (%),[5],3%
same,Population Mitochondria Different-Phenotype (%),[5],0%
same,Population Mitotic Cells (%),[5],13%
same,Population Normal (%),[5],98%
same,Population Pyknosed Nuclei (%),[5],8%
same,Population Tubulin-Different-Phenotype (%),[5],1%
same,Total Cell Count,[5],250
same,Population Apoptotic (%),[6],90%
same,Population Fragmented Nuclei (%),[6],16%
same,Population Healthy Nuclei (%),[6],74%
same,Population Hoechst High Intensity Objects (%),[6],0%
same,Population Membrane Permeable-Phenotype (%),[6],5%
same,Population Mitochondria Different-Phenotype (%),[6],7%
same,Population Mitotic Cells (%),[6],9%
same,Population Normal (%),[6],99%
same,Population Tubulin-Different-Phenotype (%),[6],4%
same,Total Cell Count,[6],131
same,Population Apoptotic (%),[7],100%
same,Population Fragmented Nuclei (%),[7],23%
same,Population Healthy Nuclei (%),[7],66%
same,Population Hoechst High Intensity Objects (%),[7],1%
same,Population Membrane Permeable-Phenotype (%),[7],6%
same,Population Mitochondria Different-Phenotype (%),[7],4%
same,Population Mitotic Cells (%),[7],0%
same,Population Normal (%),[7],98%
same,Population Pyknosed Nuclei (%),[7],9%
same,Population Tubulin-Different-Phenotype (%),[7],4%
same,Total Cell Count,[7],216
same,Population Apoptotic (%),[8],90%
same,Population Fragmented Nuclei (%),[8],16%
same,Population Healthy Nuclei (%),[8],74%
same,Population Hoechst High Intensity Objects (%),[8],2%
same,Population Membrane Permeable-Phenotype (%),[8],5%
same,Population Mitochondria Different-Phenotype (%),[8],1%
same,Population Mitotic Cells (%),[8],10%
same,Population Normal (%),[8],97%
same,Population Pyknosed Nuclei (%),[8],8%
same,Population Tubulin-Different-Phenotype (%),[8],2%
same,Total Cell Count,[8],118
same,Population Apoptotic (%),[9],89%
same,Population Fragmented Nuclei (%),[9],19%
same,Population Healthy Nuclei (%),[9],71%
same,Population Hoechst High Intensity Objects (%),[9],2%
same,Population Membrane Permeable-Phenotype (%),[9],4%
same,Population Mitochondria Different-Phenotype (%),[9],3%
same,Population Mitotic Cells (%),[9],10%
same,Population Normal (%),[9],97%
same,Population Pyknosed Nuclei (%),[9],8%
same,Population Tubulin-Different-Phenotype (%),[9],2%
same,Total Cell Count,[9],334
same,Population Apoptotic (%),[10],100%
same,Population Fragmented Nuclei (%),[10],13%
same,Population Healthy Nuclei (%),[10],79%
same,Population Membrane Permeable-Phenotype (%),[10],5%
same,Population Mitochondria Different-Phenotype (%),[10],4%
same,Population Mitotic Cells (%),[10],0%
same,Population Pyknosed Nuclei (%),[10],7%
same,Population Tubulin-Different-Phenotype (%),[10],3%
same,Total Cell Count,[10],189
same,Population Apoptotic (%),[11],89%
same,Population Fragmented Nuclei (%),[11],23%
same,Population Healthy Nuclei (%),[11],67%
same,Population Hoechst High Intensity Objects (%),[11],3%
same,Population Membrane Permeable-Phenotype (%),[11],6%
same,Population Mitochondria Different-Phenotype (%),[11],3%
same,Population Mitotic Cells (%),[11],10%
same,Population Normal (%),[11],96%
same,Population Pyknosed Nuclei (%),[11],9%
same,Population Tubulin-Different-Phenotype (%),[11],4%
same,Total Cell Count,[11],302
same,Population Apoptotic (%),[12],100%
same,Population Fragmented Nuclei (%),[12],21%
same,Population Healthy Nuclei (%),[12],70%
same,Population Hoechst High Intensity Objects (%),[12],2%
same,Population Membrane Permeable-Phenotype (%),[12],7%
same,Population Mitotic Cells (%),[12],0%
same,Population Normal (%),[12],97%
same,Population Pyknosed Nuclei (%),[12],7%
same,Population Tubulin-Different-Phenotype (%),[12],3%
same,Total Cell Count,[12],161
